Series [1] has as its system Vero. The series is described as follows: Cytotoxicity against African green monkey Vero cells assessed as reduction in cell viability using compound addition to cell culture cells in log phase of growth and incubated for 48 hrs by MTT assay. As to conditions: Chlorocebus sabaeus, Vero, 48 h; read-out: IC50. In kind it is cell-based, Chlorocebus sabaeus. Background: Formazan colour is commonly taken as a measure of viable cells.

For series [2], the system named is HeLa. Description: Induction of apoptosis in human HeLa cells assessed as increase in caspase-3 activity by measuring pNA release level at 24 uM incubated for 8 hrs using c-DEVD-pNA substrate by colorimetric assay. Type of series: functional. The essentials:
(§1)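 HeLa cells in DMEM with 10% FBS were exposed for 4 h (fixed 24 or 32 level for 8 h). Staurosporine for 4 h served as the positive control. Cells were lysed at 4 °C for 10 min and centrifuged, and supernatant protein was measured by Bradford. Caspase-3 activity was read colorimetrically as nmol pNA/min/mL, with treated/untreated OD ratios. Values are means ± SD of three independent experiments in triplicate.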

Series [3] deals with HeLa. The series is described as follows: Cytotoxicity against human HeLa cells assessed as reduction in cell viability using compound addition to cell culture cells in log phase of growth and incubated for 48 hrs by MTT assay. Type of series: functional, cell-based. The conditions noted are these: Homo sapiens, HeLa, 48 h; read-out: IC50.
Series [4] relates to MCF7. The series is described as follows: Cytotoxicity against human MCF7 cells assessed as reduction in cell viability using compound addition to cell culture cells in log phase of growth and incubated for 48 hrs by MTT assay. Type of series: functional, cell-based. As to conditions: Homo sapiens, MCF7, 48 h; read-out: IC50.
Series [5] in a line: Selectivity index, ratio of IC50 for African green monkey Vero cells to IC50 for human HeLa cells. As to conditions: Vero cells and HeLa cells, read-out: Ratio IC50. Type of series: toxicity.
Series [6] has as its system A549. Description: Cytotoxicity against human A549 cells assessed as reduction in cell viability using compound addition to cell culture cells in lag phase of growth and incubated for 48 hrs by MTT assay. Type of series: functional, cell-based. As to conditions: Homo sapiens, A549, 48 h; read-out: IC50.
The subject of series [7] is HeLa. Description: Induction of late apoptosis in human HeLa cells at 8 uM incubated for 1 hr by annexin V and propidium iodide staining based flow cytometry. Type of series: functional, cell-based. A general note: A flow cytometer gives signals particle by particle.
Series [8] deals with MCF7. The series is described as follows: Cytotoxicity against human MCF7 cells assessed as reduction in cell viability using compound addition to cell culture cells in lag phase of growth and incubated for 48 hrs by MTT assay. Type of series: functional, cell-based. The conditions noted are these: Homo sapiens, MCF7, 48 h; read-out: IC50.
The subject of series [9] is HeLa. The series is described as follows: Induction of apoptosis in human HeLa cells assessed as increase in caspase-3 activity by measuring pNA release level at 32 uM incubated for 4 hrs using c-DEVD-pNA substrate by colorimetric assay. Type of series: functional. The essentials: as §1
Series [10] has as its system HeLa. The series is described as follows: Induction of cell cycle arrest in human HeLa cells assessed increase in subG1 phase accumulation at 24 uM incubated for 12 hrs by 33342 propidium iodide based flow cytometry relative to untreated control. In kind it is functional.
The subject of series [11] is HeLa. Description: Induction of cell cycle arrest in human HeLa cells assessed accumulation at G2/M phase at 16 uM incubated for 24 hrs by 33342 propidium iodide based flow cytometry relative to untreated control. Type of series: functional. The conditions noted are these: in the assay text read “accumulation at sub-G1 phase” for “accumulation at G2/M phase”. The method, boiled down:
(§2)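 HeLa cells (1–2 × 10^6 per well) were exposed for 12 h at 24 µM, or at 16 µM over a time course. Adherent and floating cells were pooled, washed in ice-cold PBS, and fixed/permeabilized overnight in ice-cold 70% ethanol. DNA was stained with propidium iodide and G1, G2/M and sub-G1 (hypoploid) fractions were read by flow cytometry. Results are from ≥3 independent experiments in triplicate.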

For series [12], the system named is HeLa. The series is described as follows: Induction of early apoptosis in human HeLa cells at 4 uM incubated for 1 hr by annexin V and propidium iodide staining based flow cytometry. Type of series: functional, cell-based.
Series [13] relates to HeLa. Description: Induction of apoptosis in human HeLa cells assessed as increase in caspase-3 activity by measuring pNA release level at 12 uM incubated for 4 hrs using c-DEVD-pNA substrate by colorimetric assay. In kind it is functional. The method, boiled down: as §1
The test system of series [14] is HeLa. Description: Induction of cell cycle arrest in human HeLa cells assessed increase in subG1 phase accumulation at 16 uM by 33342 propidium iodide based flow cytometry relative to untreated control. In kind it is functional. As to conditions: TDE = time-dependent effect. The essentials:
as §2

The test system of series [15] is HeLa. The series is described as follows: Induction of apoptosis in human HeLa cells assessed as increase in caspase-3 activity by measuring pNA release level at 8 uM incubated for 4 hrs using c-DEVD-pNA substrate by colorimetric assay. Type of series: functional. The method, boiled down:
as §1

Series [16] has as its system HeLa. Description: Induction of cell cycle arrest in human HeLa cells assessed increase in subG1 phase accumulation at 24 uM incubated for 12 hrs by 33342 propidium iodide based flow cytometry relative to Withaferin A. In kind it is functional. The method, boiled down:
as §2

The subject of series [17] is HeLa. Description: Induction of apoptosis in human HeLa cells assessed increase in apoptotic nuclei formation at 8 uM incubated for 12 hrs by Hoechst 33342 staining based fluorescence microscopy. Type of series: functional.
In series [18] the test system is HeLa. The series is described as follows: Induction of apoptosis in human HeLa cells assessed as increase in caspase-3 activity by measuring pNA release level at 16 uM incubated for 4 hrs using c-DEVD-pNA substrate by colorimetric assay. Type of series: functional. The method, boiled down:
as §1

The subject of series [19] is HeLa. Description: Induction of apoptosis in human HeLa cells assessed increase in DNA fragmentation at 16 uM incubated for 12 hrs by ethidium bromide staining based agarose gel electrophoresis. In kind it is functional, cell-based. The essentials: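 HeLa cells were incubated with the compounds at varying concentrations for 12 or 24 h. Controls were DMSO (solvent) and staurosporine 2 µM (positive). Adherent and floating cells were pooled, centrifuged at 500 g and washed twice in cold PBS. Genomic DNA was extracted with a kit, run on 1.8% agarose, stained with ethidium bromide and viewed under UV.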

Series [20] has as its system HeLa. Description: Induction of cell cycle arrest in human HeLa cells assessed reduction in G2/M phase accumulation at 16 uM by 33342 propidium iodide based flow cytometry relative to untreated control. In kind it is functional. As to conditions: TDE = time-dependent effect. The method, boiled down:
as §2

Series [21] deals with HeLa. Description: Induction of cell cycle arrest in human HeLa cells assessed increase in hypoploid phase accumulation at 24 uM incubated for 12 hrs by […] propidium iodide based flow cytometry relative to untreated control. In kind it is functional.
Series [22] relates to Vero. The series is described as follows: Cytotoxicity against African green monkey Vero cells assessed as reduction in cell viability using compound addition to cell culture cells in lag phase of growth and incubated for 48 hrs by MTT assay. Type of series: cell-based, Chlorocebus sabaeus. The conditions noted are these: Chlorocebus sabaeus, Vero, 48 h; read-out: IC50.
In series [23] the test system is HeLa. The series is described as follows: Induction of apoptosis in human HeLa cells assessed as increase in caspase-3 activity by measuring pNA release level at 24 uM incubated for 4 hrs using c-DEVD-pNA substrate by colorimetric assay. In kind it is functional. The method, boiled down: as §1
The test system of series [24] is HeLa. The series is described as follows: Cytotoxicity against human HeLa cells assessed as reduction in cell viability using compound addition to cell culture cells in lag phase of growth and incubated for 48 hrs by MTT assay. In kind it is functional, cell-based. As to conditions: Homo sapiens, HeLa, 48 h; read-out: IC50.
Series [25] relates to A549. The series is described as follows: Cytotoxicity against human A549 cells assessed as reduction in cell viability using compound addition to cell culture cells in log phase of growth and incubated for 48 hrs by MTT assay. In kind it is functional, cell-based. The conditions noted are these: Homo sapiens, A549, 48 h; read-out: IC50.
For series [26], the system named is HeLa. The series is described as follows: Induction of apoptosis in human HeLa cells assessed as reduction in cellular adhesion at 32 uM incubated for 4 hrs by light microscopy.
Series [27] relates to MCF7. The series is described as follows: Ratio of IC50 for cytotoxicity against human MCF7 cells using compound addition to cell culture cells in lag phase of growth and incubated for 48 hrs by MTT assay to IC50 for cytotoxicity against human MCF7 cells using compound addition to cell culture cells in log phase of growth and incubated for 48 hrs by MTT assay. Type of series: functional.

For series [28], the system named is HeLa. The series is described as follows: Induction of apoptosis in human HeLa cells assessed as reduction in cellular integrity at 32 uM incubated for 4 hrs by light microscopy.

Calls of active or inactive are those of the source. The calls are words filed in the database; no cut-off is given here.

Regarding `CC1=C(COC(=O)c2ccccc2)C(=O)O[C@@H]([C@@H](C)[C@H]2CC[C@H]3[C@@H]4C[C@H]5O[C@]56[C@@H](O)C=CC(=O)[C@]6(C)[C@H]4CC[C@]23C)C1`, the half-inhibitory concentration (IC50) (as a rule, the concentration that inhibits the measured activity by half) with Vero [1] was 500 nM; with HeLa [3] it was 1600 nM; with MCF7 [4], 700 nM; with A549 [6], 1000 nM; in the series with MCF7 [8], 300 nM; in the series on Vero [22] it was 200 nM. Further, the concentration for half-maximal inhibition (IC50) in the series on HeLa [24] worked out at 800 nM; in the series with A549 [25] it was 1500 nM. Also, the Activity was 1.7 to 2 nmol/min/mL in the series with HeLa [2]; 0.85 nmol/min/mL in the series on HeLa [9]; 37.8% in the series on HeLa [11]; 0.52 nmol/min/mL with HeLa [13]; “Tde” in the series with HeLa [14]; 0.32 nmol/min/mL in the series with HeLa [15]. For the same molecule, the Activity with HeLa [17] is 28%; in the series with HeLa [18], 0.67 nmol/min/mL; in the series on HeLa [20], “Tde”; in the series on HeLa [21] it was 22.1%; in the series on HeLa [23], 1.16 nmol/min/mL. Moreover, the selectivity ratio in series [5] was 2.5. Also, the outcome in the series with HeLa [7], with HeLa [12] and in the series on HeLa [19] was Active. For the same molecule, the “fold change (FC)” value in the series on HeLa [10] is 4 - 6; with HeLa [16], 2.

Consider `CC1=C(COC(=O)c2ccccc2)C(=O)O[C@@H]([C@@H](C)[C@H]2CC[C@H]3[C@@H]4C[C@H]5O[C@]56C(=O)C=CC(=O)[C@]6(C)[C@H]4CC[C@]23C)C1`, for which the IC50 is 700 nM in the series on Vero [1]; 1900 nM in the series on HeLa [3]; 1100 nM in the series with MCF7 [4]; 3200 nM with A549 [6]; 5400 nM with MCF7 [8]; 3100 nM in the series on Vero [22]. The IC50 was determined as 2600 nM with HeLa [24] and 2300 nM in the series on A549 [25]. The Activity was determined as 0.61 nmol/min/mL in the series with HeLa [9]; 0.4 nmol/min/mL in the series with HeLa [13]; 0.65 nmol/min/mL in the series on HeLa [15]; 0.67 nmol/min/mL in the series on HeLa [18]; 1.05 nmol/min/mL in the series with HeLa [23]. The outcome in the series on HeLa [26] and in the series with HeLa [28] was Active. Also, the “Ratio IC50” value in the series on MCF7 [27] is over 3.

The record behind these values is ChEMBL document CHEMBL4190346, “Structure-based design, synthesis, and biological evaluation of withaferin A-analogues as potent apoptotic inducers” (Eur J Med Chem, 2017).
